From ChEMBL document CHEMBL1144505, “Synthesis, analytical behaviour and biological evaluation of new 4-substituted pyrrolo[1,2-a]quinoxalines as antileishmanial agents” (Bioorg Med Chem, 2007)

Key:
Leishmania amazonensis = test: Antileishmanial activity against Leishmania amazonensis MHOM/BR/1987/BA promastigotes by MTT assay after 1 to 2 days; type: functional, organism-based
Outline: (§1)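 Promastigotes harvested at stationary growth phase (10⁶/ml), washed and incubated with compounds in culture medium. Viability was read by MTT reduction to formazan, with detergent lysis and absorbance at 570 nm; in some experiments parasites were instead counted under microscope. […] Values are means of three independent experiments.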

[1] = Selectivity index, ratio of IC50 for phytohemagglutininin-activated-PBMC to IC50 for Leishmania infantum clone MCAN/GR/82/LEM497 promastigotes; type: functional
Outline: (§2)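 Selectivity index is the IC50 on PHA-activated PBMC divided by the IC50 against the L. amazonensis or L. infantum promastigotes.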

[2] = Partition coefficient, log D at pH 7.4; settings: octanol/water
[3] = Selectivity index, ratio of IC50 for phytohemagglutininin-activated-PBMC to IC50 for Leishmania amazonensis MHOM/BR/1987/BA promastigotes; type: functional; outline: as §2
PBMC [4] = test: Cytotoxicity against human PBMC by MTT assay after 3 to 4 days; type: cell-based
Outline: (§3)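 Freshly isolated PBMC from healthy volunteers were prepared on a Ficoll gradient and cultured in medium alone or stimulated with PHA (5 µg/ml). Compounds were added, and after 3–4 days cells were harvested, washed and counted by trypan blue exclusion; in some experiments MTT was used instead. IC50 was obtained by linear regression, and the maximum tolerated concentration was also assessed.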

Leishmania infantum = test: Antileishmanial activity against Leishmania infantum clone MCAN/GR/82/LEM497 promastigotes by MTT assay after 1 to 2 days; type: functional, organism-based; outline: as §1
PBMC [5] = test: Cytotoxicity against human phytohemagglutininin-activated-PBMC by MTT assay after 3 to 4 days; type: cell-based; outline: as §3

Structure (SMILES)	logD [2]	IC50 (Leishmania amazonensis) [µM]	Ratio IC50 [1]	Ratio IC50 [3]	IC50 (PBMC [4]) [µM]	IC50 (Leishmania infantum) [µM]	IC50 (PBMC [5]) [µM]
C=Cc1nc2ccccc2n2cccc12	3.08	3	2	0.3	3	0.5	1
c1ccc2c(c1)nc(CCc1ccc3c(c1)OCO3)c1cccn12	3.84	7		9.3	> 100	> 50	65
CCCCC#Cc1nc2cc(OC)ccc2n2cccc12	4.35	3	0.7	1.7	6	7	5
C[C@@H]1O[C@H]1c1nc2ccccc2n2cccc12 (relative stereo)	2.61	> 50			> 100	> 50	> 100
CCC/C=C/c1nc2cc(OC)ccc2n2cccc12	4.52	6	40	6.7	60	1	40
C[C@@H]1[C@H](O)[C@@H](C)/C=C/C=C/C=C/C=C/C=C/C=C/C=C/[C@H](O[C@@H]2O[C@H](C)[C@@H](O)[C@H](N)[C@@H]2O)C[C@@H]2O[C@](O)(C[C@@H](O)C[C@@H](O)[C@H](O)CC[C@@H](O)C[C@@H](O)CC(=O)O[C@H]1C)C[C@H](O)[C@H]2C(=O)O [AMPHOTERICIN B]		1	106.6	96	> 100	0.9	96
COc1ccc2c(c1)nc(/C=C/c1ccccc1)c1cccn12		36			> 100	5	> 100
C1=C(c2nc3ccccc3n3cccc23)CCCC1	4.12	> 50			> 100	> 50	> 100
CCCCCc1nc2cc(OC)ccc2n2cccc12	4.38	> 50	<1	<1	66	> 50	45
C/C=C/c1nc2ccccc2n2cccc12	3.44	0.5	7.1	10	6	0.7	5

More lines, main results first:

logD [2]	Structure (SMILES)	IC50 (Leishmania amazonensis) [µM]	Ratio IC50 [1]	Ratio IC50 [3]	IC50 (PBMC [4]) [µM]	IC50 (Leishmania infantum) [µM]	IC50 (PBMC [5]) [µM]
3.6	c1ccc(-c2nc3ccccc3n3cccc23)cc1	> 50			> 100	> 50	> 100
3.4	CCCc1nc2cc(OC)ccc2n2cccc12	> 50			> 100	> 50	90
3.35	CCCc1nc2ccccc2n2cccc12	> 50			> 100	> 50	100
3.47	C/C=C/c1nc2cc(OC)ccc2n2cccc12	7	2.5	0.7	5	2	5
3.48	C/C=C/c1nc2ccc(OC)cc2n2cccc12	1	10	5	7	0.5	5
4.84	C(=C\c1nc2ccccc2n2cccc12)/c1ccccc1	35		>2.9	> 100	> 50	> 100
4.44	CCC/C=C/c1nc2ccccc2n2cccc12	5	7.4	10.4	70	7	52
4.04	CCCCCc1nc2ccccc2n2cccc12	> 50	<1	<1	> 100	> 50	30
2.97	COc1ccc(CCc2nc3ccccc3n3cccc23)cc1OC	30		>3.3	> 100	> 50	> 100
3.3	C/C=C\c1nc2ccccc2n2cccc12	4	7.5	1.5	8	0.8	6
2.55	C[C@H]1O[C@H]1c1nc2ccccc2n2cccc12 (relative stereo)	> 50			> 100	> 50	> 100
4.36	CCCCC#Cc1nc2ccccc2n2cccc12	18	1	1.4	50	25	25
4.3	CCC/C=C/c1nc2ccc(OC)cc2n2cccc12	4	12	7.5	55	2.5	30
2.23	C/C=C/c1ccc2ccccc2n1 [CHIMANINE B]	5	6	8.4	43	7	42
